46 molecules from ChEMBL document CHEMBL3392996, “Non-transpeptidase binding arylthioether β-lactams active against Mycobacterium tuberculosis and Moraxella catarrhalis” (2015) can be followed below.

Molecules are shown by their SMILES. In brackets after ≈: the same amount, converted by molar mass. Bounds are passed on as bounds.

Holding throughout (type): functional
Experiment [1] deals with Moraxella catarrhalis. Description: Antimicrobial activity against Moraxella catarrhalis clinical isolates incubated for 48 hrs by microdilution broth method. In short, it runs like this: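 Stocks in DMSO were diluted at least 10-fold into Mueller-Hinton broth, then 2-fold serially diluted in MH from 500 to 15.6 μg/ml. Bacteria were added, with DMSO-only dilution controls, and incubated at 37 °C for 48 h. Growth was scored at 24 and 48 h. MIC was the lowest concentration with no growth. Run in quadruplicate.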

Experiment [2] concerns Moraxella catarrhalis. Description: Bactericidal activity against Moraxella catarrhalis clinical isolates incubated for 48 hrs by microdilution broth method and standard plating method. In short, it runs like this: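 Broth microdilution in Mueller-Hinton broth, 2-fold series from 500 to 15.6 μg/ml, with DMSO-only controls, 37 °C for 48 h. Wells showing no growth were plated (10 μL) on MH agar. MBC was the lowest concentration giving no growth on plating. Run in quadruplicate.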
(In general: In broth dilution the organism is exposed to a series of concentrations in liquid medium.)

In experiment [3] the test system is Mycobacterium tuberculosis. Description: Antimicrobial activity against Mycobacterium tuberculosis H37Rv incubated for 48 hrs by microdilution broth method.

For orientation: MIC means the smallest concentration in the dilution series that meets the test's criterion for growth inhibition. Low values mean greater potency, high ones weaker potency. Usually MBC stands for the lowest tested concentration that kills the bacteria rather than only halting them. A lower MBC goes with greater bactericidal potency. Regarding `C#CCCCC(=O)N1C(=O)CC1Sc1ccccc1` (racemic), the MIC with Moraxella catarrhalis [1] is 100 µg/mL (≈ 366 µM); in experiment [3], 45 µg/mL (≈ 165 µM). In the experiment on Moraxella catarrhalis [2], the MBC was determined as 100 µg/mL (≈ 366 µM).
As for `O=C1CC(Sc2cccs2)N1C(=O)NCc1ccccc1` (racemic), the MIC in the experiment with Moraxella catarrhalis [1] was 50 µg/mL (≈ 157 µM); in experiment [3], 6.25 µg/mL (≈ 19.6 µM). This molecule also showed an MBC against Moraxella catarrhalis [2] of 100 µg/mL (≈ 314 µM).
The matching figures for `O=C1CC(Sc2ccc(F)cc2Cl)N1` (racemic): 12.5 µg/mL (≈ 54 µM), 25 µg/mL (≈ 108 µM) and 50 µg/mL (≈ 216 µM).
Turning to `O=C1CC(Sc2ccc(F)cc2F)N1` (racemic), the MIC in the experiment with Moraxella catarrhalis [1] worked out at 1.5 µg/mL (≈ 6.97 µM); in experiment [3], 3.13 µg/mL (≈ 14.5 µM). In the experiment on Moraxella catarrhalis [2], this molecule displayed an MBC of 3.13 µg/mL (≈ 14.5 µM).
`O=C1CC(Sc2cccs2)N1` (racemic): the MIC turned out to be 25 µg/mL (≈ 135 µM) with Moraxella catarrhalis [1] and 6.25 µg/mL (≈ 33.7 µM) in experiment [3]. Moreover, the MBC with Moraxella catarrhalis [2] was 100 µg/mL (≈ 540 µM).
The matching figures for `O=C1CC(Sc2ccc([N+](=O)[O-])cc2)N1C(=O)NCc1ccccc1` (racemic): 3.12 µg/mL (≈ 8.74 µM), 25 µg/mL (≈ 70 µM) and 25 µg/mL (≈ 70 µM).
For `O=C1CC(Sc2ccc(F)cc2F)N1C(=O)NCc1ccccc1` (racemic), in that order: 1.63 µg/mL (≈ 4.68 µM), 100 µg/mL (≈ 287 µM) and 1.63 µg/mL (≈ 4.68 µM).
Take `O=C1CC(Sc2ccc(F)cc2)N1C(=O)NCC(c1ccccc1)c1ccccc1` (racemic): the MIC against Moraxella catarrhalis [1] is > 200 µg/mL; in experiment [3] it was > 100 µg/mL. For the same molecule, the MBC in the experiment on Moraxella catarrhalis [2] is > 200 µg/mL.
With `COc1ccc(OC)c(SC2CC(=O)N2C(=O)NCc2ccccc2)c1` (racemic), the figures for the MIC (in the experiment with Moraxella catarrhalis [1]; in experiment [3]) were 100 µg/mL (≈ 268 µM) and 50 µg/mL (≈ 134 µM), respectively. The MBC in the experiment with Moraxella catarrhalis [2] was 200 µg/mL (≈ 537 µM).
For `O=C1CC(Sc2cc(C(F)(F)F)cc(C(F)(F)F)c2)N1` (racemic), in that order: 12.5 µg/mL (≈ 39.7 µM), > 100 µg/mL and 100 µg/mL (≈ 317 µM).
The matching figures for `CC(NC(=O)N1C(=O)CC1Sc1ccccc1)c1cccc2ccccc12` (racemic): > 200 µg/mL, > 100 µg/mL and > 200 µg/mL.
Consider `O=C1CC(Sc2ccc([N+](=O)[O-])cc2)N1` (racemic), for which the MIC in the experiment on Moraxella catarrhalis [1] stood at 6.25 µg/mL (≈ 27.9 µM); in experiment [3] it was 25 µg/mL (≈ 111 µM). Further, in the experiment on Moraxella catarrhalis [2], the MBC came out at 12.5 µg/mL (≈ 55.7 µM).
For `COc1ccccc1SC1CC(=O)N1` (racemic), in that order: 100 µg/mL (≈ 478 µM), 250 µg/mL (≈ 1190 µM) and > 200 µg/mL.
Turning to `COc1ccc(OC)c(SC2CC(=O)N2)c1` (racemic), the minimal inhibitory concentration (MIC) in the experiment with Moraxella catarrhalis [1] is 100 µg/mL (≈ 418 µM); in experiment [3], 250 µg/mL (≈ 1040 µM). In the experiment with Moraxella catarrhalis [2], the MBC was > 200 µg/mL.
For `COc1ccc(SC2CC(=O)N2)cc1` (racemic), in that order: 200 µg/mL (≈ 956 µM), 100 µg/mL (≈ 478 µM) and > 200 µg/mL.
The matching figures for `O=C1CC(Sc2ccc(F)cc2Cl)N1C(=O)NC(c1ccccc1)c1ccccc1` (racemic): > 200 µg/mL, 50 µg/mL (≈ 113 µM) and > 200 µg/mL.
In the case of `CCNC(=O)N1C(=O)CC1Sc1ccc(F)cc1F` (racemic), the MIC in experiment [3] is > 100 µg/mL.
`O=C1CC(Sc2ccc(F)cc2Cl)N1C(=O)NCc1ccccc1` (racemic): the MIC against Moraxella catarrhalis [1] turned out to be 12.5 µg/mL (≈ 34.3 µM); in experiment [3] it was 25 µg/mL (≈ 68.5 µM). The same molecule had an MBC against Moraxella catarrhalis [2] of 25 µg/mL (≈ 68.5 µM).
As for `O=C1CC(Sc2cccc3ccccc23)N1` (racemic), the figures for the MIC (against Moraxella catarrhalis [1]; in experiment [3]) were 100 µg/mL (≈ 436 µM) and > 250 µg/mL, respectively. Besides, the MBC against Moraxella catarrhalis [2] is > 200 µg/mL.
In the case of `COc1ccc(SC2CC(=O)N2)cc1OC` (racemic), the results for the MIC (with Moraxella catarrhalis [1]; in experiment [3]) were 200 µg/mL (≈ 836 µM) and 250 µg/mL (≈ 1040 µM), respectively. In the experiment with Moraxella catarrhalis [2], this molecule gave an MBC of 200 µg/mL (≈ 836 µM).
On to `O=C1CC(Sc2ccc(C(F)(F)F)cc2)N1` (racemic), for which the MIC with Moraxella catarrhalis [1] was determined as 100 µg/mL (≈ 404 µM); in experiment [3] it was 12.5 µg/mL (≈ 50.6 µM). For the same molecule, in the experiment on Moraxella catarrhalis [2], the MBC worked out at 100 µg/mL (≈ 404 µM).
Turning to `O=C1CC(Sc2ccc(F)c(Cl)c2)N1C(=O)NCc1ccccc1` (racemic), the MIC with Moraxella catarrhalis [1] came to 6.25 µg/mL (≈ 17.1 µM); in experiment [3], 25 µg/mL (≈ 68.5 µM). Further, in the experiment with Moraxella catarrhalis [2], the MBC turned out to be 6.25 µg/mL (≈ 17.1 µM).
For `CSc1ccc(SC2CC(=O)N2)cc1` (racemic), the MIC in the experiment on Moraxella catarrhalis [1] was 100 µg/mL (≈ 444 µM); in experiment [3], > 100 µg/mL. The same molecule yielded an MBC in the experiment on Moraxella catarrhalis [2] of 100 µg/mL (≈ 444 µM).
In the case of `O=C1CC(Sc2ccc(F)cc2)N1` (racemic), the MIC was > 200 µg/mL against Moraxella catarrhalis [1] and > 100 µg/mL in experiment [3].
With `COc1ccccc1CNC(=O)N1C(=O)CC1Sc1ccc(F)cc1F` (racemic), the MIC in experiment [3] was ≥ 100 µg/mL.
As to `O=C1CC(Sc2ccccc2)N1` (racemic), the MIC against Moraxella catarrhalis [1] was > 200 µg/mL; in experiment [3], 25 µg/mL (≈ 139 µM).
On to `COc1ccccc1SC1CC(=O)N1C(=O)NCc1ccccc1` (racemic), for which the MIC against Moraxella catarrhalis [1] amounted to 200 µg/mL (≈ 584 µM); in experiment [3] it was 125 µg/mL (≈ 365 µM). Also, the MBC in the experiment on Moraxella catarrhalis [2] was found to be 200 µg/mL (≈ 584 µM).
Regarding `CSc1ccc(SC2CC(=O)N2C(=O)NCc2ccccc2)cc1` (racemic), the MIC in experiment [3] was > 100 µg/mL.
In the case of `O=C1CC([Se]c2ccccc2)N1C(=O)NCc1ccccc1` (racemic), the MIC against Moraxella catarrhalis [1] turned out to be 50 µg/mL (≈ 139 µM); in experiment [3], 25 µg/mL (≈ 69.6 µM). Also, the MBC in the experiment with Moraxella catarrhalis [2] came out at 50 µg/mL (≈ 139 µM).
As for `O=C1CC(Sc2ccccc2C(F)(F)F)N1C(=O)NCc1ccccc1` (racemic), the MIC with Moraxella catarrhalis [1] came to 25 µg/mL (≈ 65.7 µM); in experiment [3], 125 µg/mL (≈ 329 µM). In the experiment on Moraxella catarrhalis [2], this molecule gave an MBC of 25 µg/mL (≈ 65.7 µM).
As to `O=C1CC([Se]c2ccccc2)N1` (racemic), the MIC came to 6.25 µg/mL (≈ 27.6 µM) in the experiment on Moraxella catarrhalis [1] and 25 µg/mL (≈ 111 µM) in experiment [3]. Also, the MBC in the experiment on Moraxella catarrhalis [2] stood at 6.25 µg/mL (≈ 27.6 µM).
Turning to `O=C1CCN1C(=O)NCc1ccccc1`, the MIC (in the experiment on Moraxella catarrhalis [1]; in experiment [3]) was > 100 µg/mL each time.
For `O=C1CC(Oc2ccc([N+](=O)[O-])cc2)N1C(=O)NCc1ccccc1` (racemic), the results for the minimal inhibitory concentration (MIC) (in the experiment with Moraxella catarrhalis [1]; in experiment [3]) were 6.25 µg/mL (≈ 18.3 µM) and 250 µg/mL (≈ 732 µM), respectively. This molecule showed an MBC against Moraxella catarrhalis [2] of 6.25 µg/mL (≈ 18.3 µM).
Consider `O=C1CC(Sc2ccc(F)cc2F)N1C(=O)Nc1ccccc1F` (racemic), for which inhibition of growth in experiment [3] (MIC) required 25 µg/mL (≈ 71 µM).
For the molecule `C=CCSC1CC(=O)N1` (racemic), the MIC (in the experiment with Moraxella catarrhalis [1]; in experiment [3]) was > 200 µg/mL in each case.
`O=C1CC(Oc2ccc([N+](=O)[O-])cc2)N1` (racemic): the MIC against Moraxella catarrhalis [1] is 50 µg/mL (≈ 240 µM); in experiment [3], 25 µg/mL (≈ 120 µM). The MBC in the experiment on Moraxella catarrhalis [2] turned out to be 50 µg/mL (≈ 240 µM).
As to `O=C1CC(Sc2ccccc2)N1C(=O)NC1c2ccccc2-c2ccccc21` (racemic), in experiment [3], the MIC is > 100 µg/mL.
Turning to `O=C1CC(Sc2cccc(C(F)(F)F)c2)N1` (racemic), the MIC against Moraxella catarrhalis [1] was found to be 200 µg/mL (≈ 809 µM); in experiment [3], 6.25 µg/mL (≈ 25.3 µM).
Regarding `O=C1CC(Sc2ccc(F)c(Cl)c2)N1` (racemic), the MIC with Moraxella catarrhalis [1] came to 12.5 µg/mL (≈ 54 µM); in experiment [3], 25 µg/mL (≈ 108 µM). Further, the MBC in the experiment with Moraxella catarrhalis [2] worked out at 25 µg/mL (≈ 108 µM).
Regarding `COc1ccc(SC2CC(=O)N2C(=O)NCc2ccccc2)cc1` (racemic), the MIC in the experiment on Moraxella catarrhalis [1] was 200 µg/mL (≈ 584 µM); in experiment [3], 125 µg/mL (≈ 365 µM). In the experiment with Moraxella catarrhalis [2], this molecule gave an MBC of 200 µg/mL (≈ 584 µM).
For `O=C1CC(Sc2cccc(F)c2)N1` (racemic), the MIC was > 200 µg/mL in the experiment on Moraxella catarrhalis [1] and 100 µg/mL (≈ 507 µM) in experiment [3].
For `O=C1CC(Sc2ccccc2F)N1` (racemic), in that order: 200 µg/mL (≈ 1010 µM) and 25 µg/mL (≈ 127 µM).
With `O=C1CC(Sc2c(F)c(F)c(F)c(F)c2F)N1C(=O)NCc1ccccc1` (racemic), the figures for the MIC (with Moraxella catarrhalis [1]; in experiment [3]) were 3.1 µg/mL (≈ 7.7 µM) and > 100 µg/mL, respectively. Further, the MBC in the experiment with Moraxella catarrhalis [2] is 6.25 µg/mL (≈ 15.5 µM).
For `O=C1CC(Sc2ccc(F)cc2F)N1C(=O)NCc1ccccc1F` (racemic), the MIC in experiment [3] amounted to 50 µg/mL (≈ 136 µM).
The same measure, in the same setting: with `O=C1CC(Sc2ccccc2)N1C(=O)Nc1cccc2ccccc12` (racemic) the figure was 25 µg/mL (≈ 71.8 µM); with `O=C1CC(Sc2ccccc2)N1C(=O)NC(c1ccccc1)c1ccccc1` (racemic), 50 µg/mL (≈ 129 µM).
